The record followed here is ChEMBL document CHEMBL2057147, “Synthesis and in vitro antitumor activity of novel scopoletin derivatives” (Bioorg Med Chem Lett, 2012).

SMILES strings stand for the structures. Activity calls are given as the source filed them. The calls are words filed in the database; no cut-off is given here.

In assay [1] the test system is MCF7. In words: Antiproliferative activity against human MCF7 cells after 72 hrs by crystal violet staining method. As to conditions: for IC50: MCF7, 72 h. In kind it is functional, cell-based. Summed up:
(§1)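 Cells seeded at a known number in 96-well plates and exposed to increasing compound concentrations for 72 h; IC50 taken from the concentration–growth-inhibition data.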

The subject of assay [2] is MDA-MB-231. Briefly: Antiproliferative activity against human MDA-MB-231 cells after 72 hrs by crystal violet staining method. As to conditions: for IC50: MDA-MB-231, 72 h. In kind it is functional, cell-based. The gist of the method: as §1
Assay [3] has as its system HT-29. In words: Antiproliferative activity against human HT-29 cells after 72 hrs by crystal violet staining method. In kind it is functional, cell-based. As to conditions: for IC50: HT-29, 72 h. The gist of the method:
as §1

The subject of assay [4] is MCF7. Briefly: Cytocidal activity against human MCF7 cells at 20 uM after 72 hrs by crystal violet staining method relative to control. Type of assay: functional. Summed up:
(§2)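 Single-concentration growth inhibition in MCF-7 and MDA-MB 231 cells at 10 and 20 µM after 72 h, given as corrected treated/control percentage (T/C_corr %).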

For assay [5], the system named is MDA-MB-231. Briefly: Cytocidal activity against human MDA-MB-231 cells at 20 uM after 72 hrs by crystal violet staining method relative to control. Type of assay: functional. The gist of the method: as §2
The test system of assay [6] is MCF7. Briefly: Antiproliferative activity against human MCF7 cells at 20 uM after 72 hrs by crystal violet staining method relative to control. In kind it is functional. Summed up: as §2
For assay [7], the system named is MDA-MB-231. In words: Antiproliferative activity against human MDA-MB-231 cells at 20 uM after 72 hrs by crystal violet staining method relative to control. Type of assay: functional. Summed up: as §2
Assay [8] concerns MCF7. Briefly: Cytostatic activity against human MCF7 cells at 20 uM after 72 hrs by crystal violet staining method relative to control. Type of assay: functional. Summed up:
as §2

For assay [9], the system named is MDA-MB-231. In words: Cytostatic activity against human MDA-MB-231 cells at 20 uM after 72 hrs by crystal violet staining method relative to control. Type of assay: functional. Summed up: as §2
Assay [10] relates to MCF7. In words: Ratio of scopoletin IC50 to compound IC50 for human MCF7 cells. Type of assay: functional.
Assay [11] has as its system MDA-MB-231. In words: Ratio of scopoletin IC50 to compound IC50 for human MDA-MB-231 cells. In kind it is functional.
The test system of assay [12] is HT-29. Briefly: Ratio of scopoletin IC50 to compound IC50 for human HT-29 cells. In kind it is functional.
Assay [13] has as its system MCF7. In words: Antiproliferative activity against human MCF7 cells at 1.25 to 20 uM up to 144 hrs by crystal violet staining method. Type of assay: functional, cell-based. The gist of the method:
(§3)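 Time course at 1.25, 2.5, 5, 10 and 20 µM, with growth inhibition read as corrected treated/control percentage (T/C_corr %) at several incubation times over about 140 h.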

The subject of assay [14] is HT-29. In words: Antiproliferative activity against human HT-29 cells at 1.25 to 20 uM up to 144 hrs by crystal violet staining method. In kind it is functional, cell-based. Summed up:
as §3

Assay [15] relates to MDA-MB-231. In words: Induction of apoptosis in human MDA-MB-231 cells assessed as caspase3 activation at 10 uM after 24 hrs by fluorescence detection assay. Type of assay: functional, cell-based.
The subject of another assay is U2OS. Briefly: Induction of apoptosis in human U2OS cells assessed as caspase3 activation at 10 uM after 24 hrs by fluorescence detection assay. Type of assay: functional, cell-based.
The subject of assay [16] is MCF7. Briefly: Cytocidal activity against human MCF7 cells at 10 uM after 72 hrs by crystal violet staining method. In kind it is functional, cell-based. Summed up: as §2
Assay [17] deals with MDA-MB-231. In words: Cytocidal activity against human MDA-MB-231 cells at 10 uM after 72 hrs by crystal violet staining method. Type of assay: functional, cell-based. Summed up: as §2

For the compound `COc1cc2ccc(=O)oc2cc1O` [SCOPOLETIN], the IC50 with MCF7 [1], in the assay on MDA-MB-231 [2] and in the assay with HT-29 [3] was greater than 100 µM each time.
`COc1cc2ccc(=O)oc2cc1OCC(=O)Nc1ccc(C(C)(C)C)cc1`: the T/C in the assay with MCF7 [4] and in the assay with MDA-MB-231 [5] was less than 0% each time. Moreover, the IC50 came to 10.1 µM in the assay with MCF7 [1], 8.1 µM in the assay on MDA-MB-231 [2] and 19.6 µM in the assay with HT-29 [3].
On to `COc1ccccc1NC(=O)COc1cc2oc(=O)c(NC(C)=O)cc2cc1OC`, for which the T/C in the assay on MCF7 [6] and in the assay on MDA-MB-231 [7] was less than 50% each time. In addition, the concentration for half-maximal inhibition (IC50) in the assay with MCF7 [1] stood at 17.9 µM; with MDA-MB-231 [2] it was 14.7 µM; in the assay with HT-29 [3], 19.1 µM.
Take `COc1cc2ccc(=O)oc2cc1OCC(=O)Nc1ccc(Cl)cc1`: the T/C with MCF7 [6] and with MDA-MB-231 [7] was less than 50% throughout. Moreover, the IC50 was 19.5 µM in the assay on MCF7 [1], 19.3 µM with MDA-MB-231 [2] and 18.1 µM with HT-29 [3].
Consider `COc1cc2cc(NC(C)=O)c(=O)oc2cc1OCC(=O)Nc1ccc(F)cc1`, for which the outcome in the assay on MCF7 [1], with MDA-MB-231 [2] and with HT-29 [3] was Active.
`COc1cc2cc(NC(C)=O)c(=O)oc2cc1OCC(=O)Nc1ccc(C(C)(C)C)cc1`: the T/C with MCF7 [8] and in the assay with MDA-MB-231 [9] was 0% each time. Further, the IC50 with MCF7 [1] worked out at 3.9 µM; in the assay with MDA-MB-231 [2], 4.5 µM; in the assay on HT-29 [3], 4.3 µM. The “Ratio IC50” value in the assay with MCF7 [10], in the assay with MDA-MB-231 [11] and with HT-29 [12] was 12 throughout. For the same compound, the outcome in the assay with MCF7 [13] and with HT-29 [14] was Active. Besides, the result with MDA-MB-231 [15] and in the assay on U2OS was inactive.
On to `COc1ccc(NC(=O)COc2cc3oc(=O)c(NC(C)=O)cc3cc2OC)cc1OC`, for which the T/C with MCF7 [6] and with MDA-MB-231 [7] was less than 50% in each case. For the same compound, the values for the IC50 in the assay on MCF7 [1], in the assay with MDA-MB-231 [2] and in the assay on HT-29 [3] were 14.9 µM, 8.4 µM and greater than 20 µM, respectively.
With `COc1cc2ccc(=O)oc2cc1OCC(=O)Nc1ccc(F)c(Cl)c1`, the T/C in the assay on MCF7 [6] and in the assay on MDA-MB-231 [7] was less than 50% throughout. The outcome with MCF7 [16] and with MDA-MB-231 [17] was Active. Also, the figures for the IC50 in the assay on MCF7 [1], in the assay with MDA-MB-231 [2] and with HT-29 [3] were 6.5 µM, 6.3 µM and 7.6 µM, respectively. Moreover, the “Ratio IC50” value with MCF7 [10], in the assay with MDA-MB-231 [11] and in the assay with HT-29 [12] was 12 in each case.
As to `COc1cc2cc(NC(C)=O)c(=O)oc2cc1OCC(=O)Nc1ccc(C)cc1`, the T/C in the assay with MCF7 [6] and in the assay with MDA-MB-231 [7] was less than 50% in each case. Moreover, the values for the IC50 in the assay on MCF7 [1], with MDA-MB-231 [2] and with HT-29 [3] were 19 µM, 13.9 µM and greater than 20 µM, respectively.
In the assay on MCF7 [1], `O=c1[nH]cc(F)c(=O)[nH]1` [FLUOROURACIL] came in with an IC50 of 4.7 µM.
With `COc1cc2cc(NC(C)=O)c(=O)oc2cc1OCC(=O)Nc1ccc(Cl)cc1`, the outcome in the assay on MCF7 [1], with MDA-MB-231 [2] and in the assay with HT-29 [3] was Active.
`COc1cc2cc(NC(C)=O)c(=O)oc2cc1OCC(=O)Nc1cccc(C(C)=O)c1`: the outcome in the assay on MCF7 [1], in the assay on MDA-MB-231 [2] and with HT-29 [3] was Active.

Usually IC50 stands for the midpoint of a concentration-inhibition curve. By T/C is commonly meant the result in the treated group divided by that in the control group, in per cent.
